From ChEMBL document CHEMBL5614452, “Synthesis and Optimization of Small Molecule Inhibitors of Prostate Specific Antigen” (ACS Med Chem Lett, 2024) come the findings set out here.

Data set [1] has as its target T1, Prostate-specific antigen (Homo sapiens) (UniProt P07288).
T1 sequence (whole entry): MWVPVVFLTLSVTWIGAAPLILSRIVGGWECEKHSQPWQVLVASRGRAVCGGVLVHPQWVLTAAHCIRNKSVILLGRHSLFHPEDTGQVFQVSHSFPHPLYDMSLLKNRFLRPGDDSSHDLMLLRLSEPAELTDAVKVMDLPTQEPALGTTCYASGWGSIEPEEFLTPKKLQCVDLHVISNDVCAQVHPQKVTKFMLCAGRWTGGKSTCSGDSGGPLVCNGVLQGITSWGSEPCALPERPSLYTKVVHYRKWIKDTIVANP
Kind of data set: Inhibition of recombinant human semen PSA at 0.000001 to 500 uM using Mu-HSSKLQAMC as substrate preincubated for 15 mins followed by substrate addition by fluorescence based assay. The following applies: dose lower 1e-06 µM, dose upper 500.0 µM. It counts as single protein. Put shortly: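 PSA inhibition in a biochemical assay. Compounds tested at 100 nM, 1 μM, 10 μM, 100 μM and 500 μM, plus a lower picomolar-level concentration. Compounds with no inhibition across this range were scored not active.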

In data set [2] the target is T2, Prostate-specific antigen (Homo sapiens, UniProt P07288).
T2 sequence (P07288 whole entry): T1 sequence (whole entry)
Kind of data set: Inhibition of recombinant human semen PSA using Mu-HSSKLQAMC as substrate preincubated for 15 mins followed by substrate addition by fluorescence based assay.

The nature of data set [3]: Drug uptake in human HepG2 cells assessed as intracellular concentration per 10^9 cells at 10 uM incubated for 2 hrs by UHPLC-TSQ analysis. It counts as ADME, cell-based. The following applies: hepg2, 2 h. Put shortly: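 HepG2 cells exposed to compound. Intracellular amount expressed as nmol per 10^9 cells, n = 4.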
In a further data set the target is T3, Neutrophil elastase (Homo sapiens, UniProt P08246).
T3 sequence (P08246 whole entry): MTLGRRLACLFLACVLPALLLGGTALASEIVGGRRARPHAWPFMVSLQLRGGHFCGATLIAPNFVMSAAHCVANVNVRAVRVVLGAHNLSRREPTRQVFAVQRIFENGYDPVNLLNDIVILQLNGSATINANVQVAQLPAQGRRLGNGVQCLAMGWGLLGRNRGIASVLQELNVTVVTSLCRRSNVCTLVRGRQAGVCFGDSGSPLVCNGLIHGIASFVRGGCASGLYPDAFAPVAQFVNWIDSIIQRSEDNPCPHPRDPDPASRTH
Briefly: Inhibition of neutrophil elastase (unknown origin) using 7-amino-4-trifluoromethyl-coumarin based peptide as substrate measured for 1 hr by fluorescence based microplate reader assay. Put shortly: (§1)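 Protease inhibition measured in biochemical enzyme assays, with the result reported as Ki.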

Data set [4] in a line: Stability in DMEM/F-12 medium assessed as compound remaining at 10 uM after 24 hrs by LC-MS/MS analysis. Format: physicochemical. Put shortly:
(§2)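 Compound incubated in DMEM/F12 medium at 37 °C and sampled at 0, 8 and 24 h. Stability reported as percent of compound remaining.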

A short description of data set [5]: Aqueous solubility of compound incubated for 1 hr by HPLC analysis. Format: physicochemical.
A further data set has as its target Prothrombin (Homo sapiens, UniProt P00734). Briefly: Inhibition of thrombin (unknown origin) by fluorescence based assay. Put shortly: as §1
The nature of data set [6]: Cytotoxicity against human Ect1/E6E7 cells incubated for 1 to 3 hrs by MTT assay. Conditions: time 1-3 hrs. Format: toxicity, cell-based. Put shortly: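 Ect1/E6E7 human ectocervical cells exposed to compound for 1 or 3 h, with viability read by MTT assay. Nonoxynol-9 served as the positive cytotoxic control.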
A general note: Formazan colour is commonly taken as a measure of viable cells.

Data set [7] can be described thus: Inhibition of alpha-chymotrypsin (unknown origin) using N-Benzoyl-L-tyrosine ethyl ester as substrate preincubated for 5 mins followed by substrate addition and measured every 1 min for 10 mins by microplate reader assay. The arrangement: species or system Homo sapiens. Summed up: as §1
The nature of data set [8]: Stability in DMEM/F-12 medium assessed as compound remaining at 10 uM after 8 hrs by LC-MS/MS analysis. Format: physicochemical. Conditions: read-out: Stability. Summed up: as §2

Structures are written as SMILES. ≈ marks a conversion by molar mass, not a printed value. Calls of active or inactive are those of the source. The rule behind the calls is not given here.

For `COc1ccc(-c2cc(N(C)C)n(C(=O)c3ccc(OC)c(OC)c3)n2)cn1`, the inhibition result in [1] is “inactive”.

As a reminder, the Ki is a measure of affinity in units of concentration, obtained from inhibition or displacement. `COc1ccc(CC(=O)n2nc(-c3cccnc3)nc2N)cc1OC`: in data set [2], the Ki was 308 µM.

For `Nc1n[nH]c(-c2cccnc2)n1`, the inhibition result in data set [1] was “inactive”.

As for `COc1cncc(-c2cc(N)n(C(=O)c3ccc(OC)c(OC)c3)n2)c1`, the inhibition entry in data set [1] was “inactive”.

By solubility is commonly meant how much of the substance goes into solution per volume. A lower solubility goes with a poorly soluble substance. Turning to `COc1ccc(-c2cc(N)n(C(=O)c3ccc4[nH]cnc4c3)n2)cn1`, the Drug uptake in data set [3] came out at 3.41 nmol. For the same molecule, the values for the Ki (on Neutrophil elastase; on Prothrombin; in data set [7]) were 1180 µM, 0.411 µM and 2.74 µM, respectively. The Stability result in [4] is on record as “Unstable”. For the same molecule, the solubility at 1 h in data set [5] was 27 µM (≈ 9.03 µg/mL). Further, in data set [6], the Activity result is “Non-Toxic”. Further, the remaining at 8 h, 10 µM in data set [8] was around 47%.

With `CNc1cc(-c2ccc(OC)nc2)nn1C(=O)c1ccc(OC)c(OC)c1`, in [1], the inhibition entry was “inactive”.

Turning to `COc1ccc(Cn2nc(-c3cccnc3)nc2N)cc1OC`, in data set [1], the inhibition entry was “inactive”.

In the case of `COc1ccc(-c2cc(N)n(C(=O)c3cc(OC)c(OC)c(OC)c3)n2)cn1`, the Ki in [2] worked out at 367 µM.

`COc1ccc(C(=O)n2nc(-c3ccncc3)cc2N)cc1OC`: the Ki in data set [2] stood at 104 µM.

For the molecule `COc1ccc(C(=O)n2nc(-c3cccnc3)nc2N)cc1OC`, the Stability result in data set [4] is “Unstable”. In [8], the remaining at 8 h, 10 µM is around 4%.
